A selection: hits, their analogues and other compounds. The true share with any hit is near 5.8%.
IDH1 R132H inh = IDH1 R132H (human) inhibition; O75874; IDH1 R132H reductase, diaphorase/resazurin fluorescence, 60 min; inhibition, % at 10 µM; 70,000 tested, 0.18% active; AID 624101; in the data active = inhibition above about 34%; inconclusive = no clear call, values can overlap the other calls; inactive = below about 11%
Target sequence (O75874 whole entry R132H): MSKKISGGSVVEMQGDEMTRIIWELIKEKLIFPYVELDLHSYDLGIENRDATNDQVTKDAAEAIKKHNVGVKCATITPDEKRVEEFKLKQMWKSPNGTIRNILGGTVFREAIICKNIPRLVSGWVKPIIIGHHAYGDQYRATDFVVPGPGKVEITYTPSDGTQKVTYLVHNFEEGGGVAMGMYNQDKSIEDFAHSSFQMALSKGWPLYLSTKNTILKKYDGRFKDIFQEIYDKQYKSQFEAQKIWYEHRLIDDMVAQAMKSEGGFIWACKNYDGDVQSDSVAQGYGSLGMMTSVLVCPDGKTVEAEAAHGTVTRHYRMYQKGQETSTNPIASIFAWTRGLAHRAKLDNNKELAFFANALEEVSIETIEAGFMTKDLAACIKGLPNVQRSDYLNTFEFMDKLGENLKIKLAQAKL
GASC1 inh = blocks human GASC-1 (KDM4C) demethylase activity; inhibition, % at 12.5 µM; AID 720574; GST-KDM4C 2-372, H3K9me3 peptide, LANCE TR-FRET; Q9H3R0; 96,000 tested, 0.15% active;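 active = mean replicate inhibition above about 25%, with at least 55% of replicates also reaching it, limit read from the data, passing the limit was not always enough; inconclusive = only one of those two conditions met; inactive = neither condition met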
Target sequence (Q9H3R0 2-372 limits assumed): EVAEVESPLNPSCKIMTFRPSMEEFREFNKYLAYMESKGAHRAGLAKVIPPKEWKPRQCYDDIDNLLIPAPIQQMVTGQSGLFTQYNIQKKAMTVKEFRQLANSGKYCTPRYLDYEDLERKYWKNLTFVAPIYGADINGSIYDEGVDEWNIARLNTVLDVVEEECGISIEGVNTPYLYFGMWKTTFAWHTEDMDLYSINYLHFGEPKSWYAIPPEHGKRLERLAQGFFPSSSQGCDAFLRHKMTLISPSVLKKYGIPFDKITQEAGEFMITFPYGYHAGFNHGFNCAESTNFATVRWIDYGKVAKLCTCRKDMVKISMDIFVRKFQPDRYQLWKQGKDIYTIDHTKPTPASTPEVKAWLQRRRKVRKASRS
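Material: N-terminal GST-fused human GASC-1 (KDM4C) fragment, residues 2-372. Input: 10 nM enzyme. Incubation: enzyme reaction 30 min, then detection 60 min, both room temperature. Doses: one test concentration per compound. Read-out basis: inhibition from TR-FRET ratio decrease. Detection: LANCE TR-FRET, excitation 340 nm, emissions 618 and 671 nm.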
T cruzi growth-1 = inhibitors of T. cruzi proliferation | inhibition, % at 8.34 µM | T. cruzi beta-gal in NIH3T3, GalScreen luminescence, 90 h | 77,000 tested, 5.9% active;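 active = mean inhibition above about 93%, with at least 55% of replicates each passing it, limit read from the data, passing the limit was not always enough; inconclusive = only one of those two conditions holds; inactive = neither condition holds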
Pf Dd2 growth = inhibitors of Plasmodium falciparum Dd2 growth; activity change, % at 10 µM; 94,000 tested, 2.3% active; P. falciparum Dd2 growth, SYBR Green, 72 h; hits give low values; in the data active = activity change below about -80%; inconclusive = no clear call, values can overlap the other calls
T cruzi growth-2 = blocks T. cruzi growth in NIH3T3 host cells. inhibition, % at 8.35 µM. T. cruzi beta-gal in NIH3T3, GalScreen luminescence, 90 h. shares compounds with T cruzi growth-1. AID 651739. 5,600 tested, 72% active;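 active = mean replicate inhibition above about 95% and at least 55% of replicates individually reaching it, limit read from the data; inconclusive = only one of the two criteria is met; inactive = neither criterion is met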
T cruzi growth-3 = Trypanosoma cruzi proliferation inhibition | AID 651740 | 5,600 tested, 21% active | shares compounds with T cruzi growth-1 | T. cruzi beta-gal in NIH3T3, GalScreen luminescence, 90 h | inhibition, % at 2.09 µM;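 active = mean inhibition above about 95%, with at least 55% of replicates also reaching it, limit read from the data; inconclusive = meets just one of the two conditions; inactive = meets neither condition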
NIH3T3 tox = cytotoxicity in mouse NIH/3T3 fibroblasts | 5,600 tested, 14% active | shares compounds with T cruzi growth-1 | cytotoxicity (signal decrease), % at 8.35 µM | NIH/3T3 viability, CellTiter-Glo ATP luminescence, 90 h;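 active = mean signal decrease across replicates above about 35% based on untreated-well scatter, with enough replicates individually passing, limit read from the data; inconclusive = no rule stated though some were filed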
NIH3T3 tox 2 = cytotoxicity in mouse NIH/3T3 fibroblasts; shares compounds with T cruzi growth-1; NIH/3T3 viability, CellTiter-Glo ATP luminescence, 90 h; inhibition, % at 24.9 µM; 5,600 tested, 56% active; AID 651744;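 active = mean loss of cell viability signal at or above a set limit, and enough replicates individually reaching it; inconclusive = meets only the mean limit or only the replicate share; inactive = meets neither condition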
Large screens that a line does not name were inactive (follow-up assays come after a bar, where shown); ! = not confirmed by another sample.

C[C@@H]1CN([C@H](C)CO)S(=O)(=O)c2ccc(C#CC3CC3)cc2O[C@@H]1CN(C)C(=O)c1ccccc1	T cruzi growth-1 inconclusive | T cruzi growth-2 106 | T cruzi growth-3 inactive | NIH3T3 tox inactive | NIH3T3 tox 2 51
CC(C)c1ccc(NC(=O)CSc2n[nH]c(-c3ccc(Cl)cc3)n2)cc1	none (no result: GASC1 inh, T cruzi growth-1, Pf Dd2 growth)
CN1c2ccc(-c3ccc(F)cc3)cc2[C@@H]2[C@@H](CCN2C(=O)C2CCOCC2)[C@H]1CO	T cruzi growth-1 105 (no result: IDH1 R132H inh) | T cruzi growth-2 105 | T cruzi growth-3 inactive | NIH3T3 tox inactive | NIH3T3 tox 2 inactive
C[C@@H]1CN([C@@H](C)CO)C(=O)c2cc(NS(=O)(=O)c3ccc(F)cc3)ccc2O[C@@H](C)CCCCO[C@@H]1CN(C)Cc1ccccc1	T cruzi growth-1 105 | T cruzi growth-2 99 | T cruzi growth-3 inactive | NIH3T3 tox inactive | NIH3T3 tox 2 107
CNC[C@H]1OCCCC[C@@H](C)Oc2ccc(NC(=O)Cc3ccccc3)cc2C(=O)N([C@@H](C)CO)C[C@H]1C	T cruzi growth-1 inconclusive (no result: IDH1 R132H inh) | T cruzi growth-2 inactive | T cruzi growth-3 inactive | NIH3T3 tox inactive | NIH3T3 tox 2 inactive
C[C@@H]1CN([C@H](C)CO)S(=O)(=O)c2ccc(C#CC(C)(C)O)cc2O[C@H]1CN(C)Cc1ccncc1	T cruzi growth-1 inconclusive | T cruzi growth-2 inactive | T cruzi growth-3 inactive | NIH3T3 tox 44 | NIH3T3 tox 2 71
Cc1ccc(S(=O)(=O)Nc2ccc3c(c2)C(=O)N([C@@H](C)CO)C[C@H](C)[C@H](CN(C)Cc2ccc4c(c2)OCO4)OCCCC[C@@H](C)O3)cc1	none (no result: IDH1 R132H inh)
CN(C)C(=O)c1ccc(-c2ccc3c(c2)[C@@H]2[C@@H](CCN2C(=O)C2CCOCC2)[C@@H](CO)N3C)cc1	T cruzi growth-1 102 (no result: IDH1 R132H inh) | T cruzi growth-2 107 | T cruzi growth-3 inactive | NIH3T3 tox inactive | NIH3T3 tox 2 inactive
COc1ccc(NC(=O)Nc2ccc3c(c2)[C@H]2C[C@@H](CC(=O)NCCc4ccccc4)O[C@@H](CO)[C@H]2O3)cc1	T cruzi growth-1 157 | T cruzi growth-2 112 | T cruzi growth-3 98 | NIH3T3 tox inactive | NIH3T3 tox 2 inactive
CCCNC(=O)N1[C@H](C#N)[C@H](c2ccc(C#Cc3ccc(F)cc3)cc2)[C@@H]1CO	T cruzi growth-1 inconclusive, Pf Dd2 growth -86.6 (no result: IDH1 R132H inh) | T cruzi growth-2 101.3 | T cruzi growth-3 112.5 | NIH3T3 tox inactive | NIH3T3 tox 2 inactive
N#C[C@@H]1[C@@H](c2ccc(-c3cccc(F)c3)cc2)[C@H](CO)N1C(=O)c1cccnc1	none (no result: IDH1 R132H inh)
C[C@@H]1CCCCO[C@@H](CN(C)S(=O)(=O)c2ccccc2)[C@@H](C)CN([C@@H](C)CO)C(=O)c2cc(NS(=O)(=O)c3ccc(Cl)cc3)ccc2O1	T cruzi growth-1 117.5 (no result: IDH1 R132H inh) | T cruzi growth-2 101.0 | T cruzi growth-3 inactive | NIH3T3 tox inactive | NIH3T3 tox 2 inactive
C[C@@H]1CN([C@@H](C)CO)S(=O)(=O)c2ccc(C#CC(C)(C)O)cc2O[C@H]1CN(C)Cc1ccncc1	T cruzi growth-1 100 | T cruzi growth-2 100 | T cruzi growth-3 inactive | NIH3T3 tox inactive | NIH3T3 tox 2 56
COc1ccc(-c2ccc([C@@H]3[C@H](CO)N4CCCCN(C(=O)c5ccc6c(c5)OCO6)C[C@@H]34)cc2)cc1	T cruzi growth-1 108.3 (no result: IDH1 R132H inh) | T cruzi growth-2 inconclusive | T cruzi growth-3 inactive | NIH3T3 tox inactive | NIH3T3 tox 2 104.2
C[C@@H]1CN([C@H](C)CO)C(=O)c2cccc(NC(=O)Nc3ccc(F)cc3)c2O[C@H]1CN(C)Cc1ccc(Oc2ccccc2)cc1	T cruzi growth-1 115 (no result: IDH1 R132H inh) | T cruzi growth-2 101 | T cruzi growth-3 inactive | NIH3T3 tox inactive | NIH3T3 tox 2 46
COc1ccc(-c2ccc([C@@H]3[C@@H](CO)N(C(=O)c4cccc(F)c4)[C@H]3C#N)cc2)cc1	T cruzi growth-1 inconclusive (no result: IDH1 R132H inh) | T cruzi growth-2 inactive | T cruzi growth-3 inactive | NIH3T3 tox inactive | NIH3T3 tox 2 inactive
COc1ccc(C#Cc2ccc([C@H]3[C@H](CO)N4CCCCN(C(=O)Nc5ccccc5F)C[C@@H]34)cc2)cc1	none (no result: IDH1 R132H inh)
O=C(NCC[C@@H]1CC[C@@H](NC(=O)C2CCOCC2)[C@@H](CO)O1)Nc1ccc(Cl)cc1	none
O=C(C1CC1)N1CCCCN2[C@H](CO)[C@H](c3ccc(-c4cccc(F)c4)cc3)[C@@H]2C1	T cruzi growth-1 inconclusive (no result: IDH1 R132H inh) | T cruzi growth-2 105 | T cruzi growth-3 inactive | NIH3T3 tox inactive | NIH3T3 tox 2 inconclusive
O=C(NC1CCCCC1)N[C@H]1CC[C@@H](CCNS(=O)(=O)c2ccc(F)cc2)O[C@@H]1CO	none
CC(C)(O)C#Cc1ccc([C@H]2[C@@H](CO)N3CCCCN(C(=O)c4cccc(F)c4)C[C@@H]23)cc1	T cruzi growth-1 102.6 (no result: IDH1 R132H inh) | T cruzi growth-2 104.6 | T cruzi growth-3 inactive | NIH3T3 tox inactive | NIH3T3 tox 2 inactive
Cc1ccc(S(=O)(=O)N(C)C[C@H]2Oc3cc(C#Cc4ccncc4)ccc3S(=O)(=O)N([C@H](C)CO)C[C@H]2C)cc1	none
C[C@H](CO)N1C[C@H](C)[C@H](CN(C)C)Oc2c(NC(=O)CCCCCC(=O)Nc3ccccc3N)cccc2C1=O	none (no result: IDH1 R132H inh, T cruzi growth-1)
CC(C)NC(=O)N(C)C[C@H]1OCc2ccccc2-c2c(n(C)c3ccccc23)C(=O)N([C@H](C)CO)C[C@H]1C	none
N#Cc1ccc(-c2ccc([C@H]3[C@@H](CO)N4CCCCN(S(=O)(=O)c5ccccc5)C[C@H]34)cc2)cc1	T cruzi growth-1 116.5 (no result: IDH1 R132H inh) | T cruzi growth-2 113.1 | T cruzi growth-3 inactive | NIH3T3 tox inactive | NIH3T3 tox 2 71.3
COCC(=O)N(C)C[C@@H]1Oc2ncc(C#CC3(O)CCCC3)cc2C(=O)N([C@@H](C)CO)C[C@H]1C	none
O=C(C[C@H]1CC[C@H]2[C@@H](COC[C@H](O)CN2Cc2cccc(Cl)c2)O1)N1CCCCC1	T cruzi growth-1 122 (no result: IDH1 R132H inh) | T cruzi growth-2 inactive | T cruzi growth-3 inactive | NIH3T3 tox inactive | NIH3T3 tox 2 inactive
C[C@@H]1CN([C@@H](C)CO)C(=O)c2cc(NC(=O)c3ccccc3)ccc2O[C@@H](C)CCCCO[C@@H]1CN(C)S(=O)(=O)c1ccccc1	none (no result: IDH1 R132H inh)
CC(C)C#Cc1ccc([C@@H]2[C@@H](CO)N3CCCCN(C(=O)Nc4ccccc4)C[C@H]23)cc1	T cruzi growth-1 99 (no result: IDH1 R132H inh) | T cruzi growth-2 100 | T cruzi growth-3 inactive | NIH3T3 tox 39 | NIH3T3 tox 2 105
COc1ccc(S(=O)(=O)N(C)C[C@@H]2Oc3c(NC(=O)Nc4cccc5ccccc45)cccc3C(=O)N([C@H](C)CO)C[C@@H]2C)cc1	T cruzi growth-1 126, Pf Dd2 growth -92 | T cruzi growth-2 inconclusive | T cruzi growth-3 inactive | NIH3T3 tox inactive | NIH3T3 tox 2 30

Compound activity deposited in PubChem by Broad Institute.
